What all share (format): functional
Assay [1] concerns Saccharomyces cerevisiae. Kind of assay: Antifungal activity against Saccharomyces cerevisiae 156250 at 1 mg/ml after 48 hrs by agar-well diffusion technique. The settings on record: Saccharomyces cerevisiae, 156250, 48 h; read-out: DIZ. In outline:
(§1)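 Yeast (0.1 ml) was spread on potato dextrose agar, and 4 mm wells were cut with a sterile cork borer. Wells were loaded with test chemical at a final 1 mg ml^-1, then incubated at 25 °C for 48 h. Inhibition zones around the wells were measured, averaged over 3 replicas.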

The test system of assay [2] is Candida albicans. The assay can be described thus: Antifungal activity against Candida albicans 155965 at 1 mg/ml after 48 hrs by agar-well diffusion technique. The settings on record: Candida albicans, 155965, 48 h; read-out: DIZ. In outline: as §1
A general note: In agar diffusion tests the substance spreads into inoculated agar from a disc or well.

Assay [3] relates to Escherichia coli. The assay can be described thus: Antibacterial activity against Escherichia coli 124300 at 1 mg/ml after 24 hrs by agar-well diffusion technique. The settings on record: Escherichia coli, 124300, 24 h; read-out: DIZ. In outline:
(§2)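 Each bacterial strain (0.1 ml) was spread on nutrient agar, and 4 mm wells were cut with a sterile cork borer. Wells were loaded with test chemical at a final 1 mg ml^-1, then incubated at 37 °C for 24 h. Inhibition zone diameters around the wells were measured, averaged over 3 replicas.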

The test system of assay [4] is Serratia marcescens. The assay can be described thus: Antibacterial activity against Serratia marcescens 155449 at 1 mg/ml after 24 hrs by agar-well diffusion technique. The settings on record: Serratia marcescens, 155449, 24 h; read-out: DIZ. In outline: as §2
Assay [5] concerns Pseudomonas aeruginosa. Kind of assay: Antibacterial activity against Pseudomonas aeruginosa 155250A at 1 mg/ml after 24 hrs by agar-well diffusion technique. The settings on record: read-out: DIZ. In outline:
as §2

For assay [6], the system named is Bacillus subtilis. The assay can be described thus: Antibacterial activity against Bacillus subtilis 154921 at 1 mg/ml after 24 hrs by agar-well diffusion technique. The settings on record: Bacillus subtilis, 154921, 24 h; read-out: DIZ. In outline: as §2
Assay [7] deals with Staphylococcus aureus. The assay can be described thus: Antibacterial activity against Staphylococcus aureus 155554A at 1 mg/ml after 24 hrs by agar-well diffusion technique. The settings on record: read-out: DIZ. In outline:
as §2

For assay [8], the system named is Saccharomyces cerevisiae. Kind of assay: Antifungal activity against Saccharomyces cerevisiae 156250 at 100 mg/ml after 48 hrs by agar-well diffusion technique. The settings on record: Saccharomyces cerevisiae, 156250, 48 h; read-out: DIZ. In outline:
(§3)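 0.1 ml of the yeast spread on potato dextrose agar. 4 mm wells were cut with a sterile cork borer and filled with test solution. Plates were incubated at 25 °C for 48 h. Inhibition zones around the wells were measured, and the mean of 3 replicas was recorded. Cycloheximide served as the antifungal reference.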

The test system of assay [9] is Candida albicans. The assay can be described thus: Antifungal activity against Candida albicans 155965 at 100 mg/ml after 48 hrs by agar-well diffusion technique. The settings on record: Candida albicans, 155965, 48 h; read-out: DIZ. The procedure, abridged: as §3
Assay [10] concerns Escherichia coli. The assay can be described thus: Antibacterial activity against Escherichia coli 124300 at 100 mg/ml after 24 hrs by agar-well diffusion technique. The settings on record: Escherichia coli, 124300, 24 h; read-out: DIZ. In outline:
(§4)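 The penicillin reference was applied at 100 mg ml^-1 in 4 mm wells on nutrient agar plates spread with 0.1 ml of each bacterial strain. Plates were incubated at 37 °C for 24 h, and inhibition zones were measured as the average of 3 replicas.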

In assay [11] the test system is Serratia marcescens. Kind of assay: Antibacterial activity against Serratia marcescens 155449 at 100 mg/ml after 24 hrs by agar-well diffusion technique. The settings on record: Serratia marcescens, 155449, 24 h; read-out: DIZ. The procedure, abridged: as §4
Assay [12] deals with Pseudomonas aeruginosa. The assay can be described thus: Antibacterial activity against Pseudomonas aeruginosa 155250A at 100 mg/ml after 24 hrs by agar-well diffusion technique. The settings on record: read-out: DIZ. The procedure, abridged: as §4
Assay [13] concerns Bacillus subtilis. The assay can be described thus: Antibacterial activity against Bacillus subtilis 154921 at 100 mg/ml after 24 hrs by agar-well diffusion technique. The settings on record: Bacillus subtilis, 154921, 24 h; read-out: DIZ. In outline: as §4
Assay [14] relates to Staphylococcus aureus. Kind of assay: Antibacterial activity against Staphylococcus aureus 155554A at 100 mg/ml after 24 hrs by agar-well diffusion technique. The settings on record: read-out: DIZ. The procedure, abridged:
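0.1 ml of the bacterial strain spread on nutrient agar. 4 mm wells were cut with a sterile cork borer and filled with test solution. Plates were incubated at 37 °C for 24 h. Inhibition zone diameters were measured around the wells, and the average of 3 replicas was recorded. Penicillin served as the antibacterial reference.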

Molecules are shown by their SMILES.

Take `N#Cc1c(-c2ccccc2)csc1NC(=O)c1cn[nH]c1N`: the zone of inhibition at 1000 µg/mL in [1] amounted to 2.6 mm; in assay [2], 4 mm; in assay [3], 2.6 mm; in assay [4], 0.7 mm; in assay [5], 6.6 mm; in assay [6], 2 mm. Also, the zone of inhibition at 1000 µg/mL in assay [7] came out at 0 mm.
With `N#Cc1c(-c2ccc(Cl)cc2)csc1NC(=O)c1cn[nH]c1N`, the zone of inhibition at 1000 µg/mL stood at 4 mm in assay [1]; 6.6 mm in assay [2]; 0 mm in [3]; 2 mm in [4]; 3.3 mm in assay [5]; 7.3 mm in [6]. In addition, the zone of inhibition at 1000 µg/mL in [7] amounted to 2 mm.
For `N#Cc1c(-c2ccccc2)c(C#N)c2[nH]c(=O)c3c(-c4ccccc4)csc3n2c1=N`, the zone of inhibition at 1000 µg/mL amounted to 2.6 mm in assay [1]; 2 mm in [2]; 6.3 mm in assay [3]; 4.6 mm in assay [4]; 4 mm in assay [5]; 4 mm in assay [6]. In [7], the zone of inhibition at 1000 µg/mL was determined as 0 mm.
Take `Cc1ccc(-c2c(C#N)c(=N)n3c([nH]c(=O)c4c(-c5ccccc5)csc43)c2C#N)cc1`: the zone of inhibition at 1000 µg/mL amounted to 0.7 mm in assay [1]; 0 mm in assay [2]; 2.6 mm in assay [3]; 3.3 mm in [4]; 6 mm in assay [5]; 2 mm in [6]. In assay [7], the zone of inhibition at 1000 µg/mL came out at 0 mm.
On to `N#Cc1c(-c2ccccc2)c(C#N)c2[nH]c(=O)c3c(-c4ccc(Cl)cc4)csc3n2c1=N`, for which the zone of inhibition at 1000 µg/mL in assay [1] was 4 mm; in assay [2], 0 mm; in assay [3] it was 4 mm; in [4], 4 mm; in [5] it was 6 mm; in assay [6] it was 2 mm. Moreover, the zone of inhibition at 1000 µg/mL in [7] was found to be 0 mm.
Turning to `Cc1ccc(-c2c(C#N)c(=N)n3c([nH]c(=O)c4c(-c5ccc(Cl)cc5)csc43)c2C#N)cc1`, the zone of inhibition at 1000 µg/mL in assay [1] was found to be 2 mm; in assay [2] it was 0 mm; in assay [3] it was 3.3 mm; in assay [4], 4 mm; in assay [5], 6 mm; in [6] it was 2 mm. Besides, in assay [7], the zone of inhibition at 1000 µg/mL was determined as 0 mm.
For `N#Cc1c(-c2ccc([N+](=O)[O-])cc2)c(C#N)c2[nH]c(=O)c3c(-c4ccc(Cl)cc4)csc3n2c1=N`, the zone of inhibition at 1000 µg/mL in [1] amounted to 1.3 mm; in assay [2] it was 2.6 mm; in [3] it was 5.3 mm; in assay [4], 4 mm; in [5], 6 mm; in [6], 4 mm. Moreover, the zone of inhibition at 1000 µg/mL in assay [7] amounted to 0 mm.
Take `N#Cc1c(-c2ccc(Cl)cc2)c(C#N)c2[nH]c(=O)c3c(-c4ccc(Cl)cc4)csc3n2c1=N`: the zone of inhibition at 1000 µg/mL stood at 0.7 mm in assay [1]; 0 mm in assay [2]; 4 mm in assay [3]; 2.6 mm in [4]; 7 mm in assay [5]; 3.3 mm in assay [6]. For the same compound, the zone of inhibition at 1000 µg/mL in [7] is 0 mm.
For the compound `CCOC(=O)c1sc2c(c1C)c(=O)[nH]c1c(C#N)c(-c3ccc(Cl)cc3)c(C#N)c(=N)n12`, the zone of inhibition at 1000 µg/mL in assay [1] is 0 mm; in [2], 0 mm; in assay [3], 8 mm; in assay [4], 4.6 mm; in assay [5], 6 mm; in [6], 2 mm. Besides, the zone of inhibition at 1000 µg/mL in [7] was 0 mm.
Turning to `CN(C)c1ccc(/C=C(\C#N)C(=O)Nc2scc(-c3ccccc3)c2C#N)cc1`, the zone of inhibition at 1000 µg/mL was found to be 0 mm in assay [1]; 0 mm in [2]; 2 mm in [3]; 7.3 mm in [4]; 4 mm in assay [5]; 0 mm in assay [6]. The zone of inhibition at 1000 µg/mL in assay [7] was 0 mm.
Consider `CN(C)c1ccc(/C=C(\C#N)C(=O)Nc2scc(-c3ccc(Cl)cc3)c2C#N)cc1`, for which the zone of inhibition at 1000 µg/mL turned out to be 0 mm in assay [1]; 0 mm in [2]; 2 mm in assay [3]; 2 mm in [4]; 6 mm in assay [5]; 3.6 mm in [6]. Also, the zone of inhibition at 1000 µg/mL in assay [7] was determined as 0 mm.
On to `N#Cc1c(-c2ccccc2)csc1NC(=O)c1ccc(-c2ccccc2)[nH]c1=O`, for which the zone of inhibition at 1000 µg/mL is 1.3 mm in assay [1]; 0 mm in [2]; 3.3 mm in assay [3]; 2 mm in assay [4]; 5.3 mm in assay [5]; 1.6 mm in assay [6]. Besides, the zone of inhibition at 1000 µg/mL in [7] came out at 0 mm.
`N#Cc1c(-c2ccccc2)csc1NC(=O)c1ccc(-c2cccs2)[nH]c1=O`: the zone of inhibition at 1000 µg/mL turned out to be 2 mm in assay [1]; 0 mm in [2]; 2 mm in assay [3]; 2 mm in assay [4]; 4 mm in assay [5]; 2 mm in assay [6]. In addition, in [7], the zone of inhibition at 1000 µg/mL was found to be 0 mm.
With `Cc1cccc(-c2ccc(C(=O)Nc3scc(-c4ccccc4)c3C#N)c(=O)[nH]2)n1`, the zone of inhibition at 1000 µg/mL in [1] is 0 mm; in assay [2] it was 0 mm; in assay [3], 0 mm; in [4], 0 mm; in assay [5] it was 4 mm; in [6], 0 mm. Moreover, the zone of inhibition at 1000 µg/mL in assay [7] was 0 mm.
For the compound `C[C@@H]1C[C@@H]([C@H](O)CC2CC(=O)NC(=O)C2)C(=O)[C@@H](C)C1` [CYCLOHEXIMIDE], the zone of inhibition at 100000 µg/mL in assay [8] came out at 40 mm; in [9], 0 mm.
As for `CC1(C)S[C@@H]2[C@H](NC(=O)Cc3ccccc3)C(=O)N2[C@H]1C(=O)O` [PENICILLIN G], the zone of inhibition at 100000 µg/mL was 8.6 mm in [10]; 7 mm in assay [11]; 30 mm in [12]; 4.6 mm in assay [13]; 40 mm in assay [14].

Values taken from ChEMBL document CHEMBL2021764, “2-Aminothiophenes as building blocks in heterocyclic synthesis: synthesis and antimicrobial evaluation of a new class of pyrido[1,2-a]thieno[3,2-e]pyrimidine, quinoline and pyridin-2-one derivatives” (2012).
